Each compound was assayed on Staphylococcus aureus (assay: Antimicrobial activity against Staphylococcus aureus ATCC […] after 18-24 hrs by two-fold serial dilution method).
Assay type: functional
How it was run: (§1)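 Agar-medium twofold serial dilution against Gram-positive and Gram-negative strains; MIC taken as the lowest compound concentration giving complete inhibition of bacterial growth after incubation at 35 °C for 18-24 h.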
In the case of `COc1cccc(OC)c1CO/N=C1\CN(c2nc3c(cc2F)c(=O)c(C(=O)O)cn3C2CC2)CC1CN.CS(=O)(=O)O` (racemic), the MIC is reported as 0.03 µg/mL.

The compounds below were run on Enterococcus faecium (assay: Antimicrobial activity against Enterococcus faecium 10-9 after 18-24 hrs by two-fold serial dilution method).
Assay type: functional
How it was run: as §1
`COc1cccc(OC)c1CO/N=C1\CN(c2nc3c(cc2F)c(=O)c(C(=O)O)cn3C2CC2)CC1CN.CS(=O)(=O)O` (racemic) was tested, and the MIC was 8 µg/mL.

What follows are compounds tested on Pseudomonas aeruginosa (assay: Antimicrobial activity against extended spectrum beta-lactamases-producing Pseudomonas aeruginosa 10-20 after 18-24 hrs by two-fold serial dilution method).
Assay type: functional
How it was run: as §1
For `COc1cccc(OC)c1CO/N=C1\CN(c2nc3c(cc2F)c(=O)c(C(=O)O)cn3C2CC2)CC1CN.CS(=O)(=O)O` (racemic), the MIC was 2 µg/mL.

These compounds were tested on Klebsiella pneumoniae (assay: Antimicrobial activity against extended spectrum beta-lactamases-producing Klebsiella pneumoniae 10-3 after 18-24 hrs by two-fold serial dilution method).
Assay type: functional
How it was run: as §1
Work on `COc1cccc(OC)c1CO/N=C1\CN(c2nc3c(cc2F)c(=O)c(C(=O)O)cn3C2CC2)CC1CN.CS(=O)(=O)O` (racemic) yielded an MIC greater than 128 µg/mL.

What follows are compounds tested on Escherichia coli (assay: Antimicrobial activity against extended spectrum beta-lactamases-producing Escherichia coli 10-3 after 18-24 hrs by two-fold serial dilution method).
Assay type: functional
How it was run: as §1
Compound `COc1cccc(OC)c1CO/N=C1\CN(c2nc3c(cc2F)c(=O)c(C(=O)O)cn3C2CC2)CC1CN.CS(=O)(=O)O` (racemic) has an MIC of 16 µg/mL.

The compounds below were run on Staphylococcus aureus (assay: Antimicrobial activity against extended spectrum beta-lactamases-producing methicillin-sensitive Staphylococcus aureus 10-14 after 18-24 hrs by two-fold serial dilution method).
Assay type: functional
How it was run: as §1
`COc1cccc(OC)c1CO/N=C1\CN(c2nc3c(cc2F)c(=O)c(C(=O)O)cn3C2CC2)CC1CN.CS(=O)(=O)O` (racemic) showed an MIC of 0.125 µg/mL.

These compounds were tested on Pseudomonas aeruginosa (assay: Antimicrobial activity against extended spectrum beta-lactamases-producing Pseudomonas aeruginosa 10-18 after 18-24 hrs by two-fold serial dilution method).
Assay type: functional
How it was run: as §1
`COc1cccc(OC)c1CO/N=C1\CN(c2nc3c(cc2F)c(=O)c(C(=O)O)cn3C2CC2)CC1CN.CS(=O)(=O)O` (racemic) gave an MIC of 8 µg/mL.

Each compound was assayed on Staphylococcus epidermidis (assay: Antimicrobial activity against extended spectrum beta-lactamases-producing methicillin-sensitive Staphylococcus epidermidis 10-11 after 18-24 hrs by two-fold serial dilution method).
Assay type: functional
How it was run: as §1
For `COc1cccc(OC)c1CO/N=C1\CN(c2nc3c(cc2F)c(=O)c(C(=O)O)cn3C2CC2)CC1CN.CS(=O)(=O)O` (racemic), the MIC was 0.125 µg/mL.

These compounds were tested on Enterococcus faecalis (assay: Antimicrobial activity against Enterococcus faecalis 10-5 after 18-24 hrs by two-fold serial dilution method).
Assay type: functional
How it was run: as §1
With `COc1cccc(OC)c1CO/N=C1\CN(c2nc3c(cc2F)c(=O)c(C(=O)O)cn3C2CC2)CC1CN.CS(=O)(=O)O` (racemic) the MIC was 0.5 µg/mL.

These compounds were tested on Staphylococcus epidermidis (assay: Antimicrobial activity against extended spectrum beta-lactamases-producing methicillin-resistant Staphylococcus epidermidis 10-10 after 18-24 hrs by two-fold serial dilution method).
Assay type: functional
How it was run: (§2)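 Agar twofold serial dilution MIC against clinical isolates. MIC was taken as the lowest concentration giving complete inhibition of bacterial growth after incubation at 35 °C for 18-24 h.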
For `COc1cccc(OC)c1CO/N=C1\CN(c2nc3c(cc2F)c(=O)c(C(=O)O)cn3C2CC2)CC1CN.CS(=O)(=O)O` (racemic), the MIC was 0.25 µg/mL.

These compounds were tested on Escherichia coli (assay: Antimicrobial activity against Escherichia coli ATCC 25922 after 18-24 hrs by two-fold serial dilution method).
Assay type: functional
How it was run: as §1
In the case of `COc1cccc(OC)c1CO/N=C1\CN(c2nc3c(cc2F)c(=O)c(C(=O)O)cn3C2CC2)CC1CN.CS(=O)(=O)O` (racemic), the MIC is reported as 0.25 µg/mL.

The compounds below were run on Pseudomonas aeruginosa (assay: Antimicrobial activity against extended spectrum beta-lactamases-producing Pseudomonas aeruginosa 10-9 after 18-24 hrs by two-fold serial dilution method).
Assay type: functional
How it was run: as §1
Work on `COc1cccc(OC)c1CO/N=C1\CN(c2nc3c(cc2F)c(=O)c(C(=O)O)cn3C2CC2)CC1CN.CS(=O)(=O)O` (racemic) yielded an MIC of 4 µg/mL.

Each compound was assayed on Staphylococcus aureus (assay: Antimicrobial activity against extended spectrum beta-lactamases-producing methicillin-resistant Staphylococcus aureus 10-11 after 18-24 hrs by two-fold serial dilution method).
Assay type: functional
How it was run: as §2
For `COc1cccc(OC)c1CO/N=C1\CN(c2nc3c(cc2F)c(=O)c(C(=O)O)cn3C2CC2)CC1CN.CS(=O)(=O)O` (racemic), the MIC was 1 µg/mL.

Each compound was assayed on Escherichia coli (assay: Antimicrobial activity against extended spectrum beta-lactamases-producing Escherichia coli 10-2 after 18-24 hrs by two-fold serial dilution method).
Assay type: functional
How it was run: as §1
`COc1cccc(OC)c1CO/N=C1\CN(c2nc3c(cc2F)c(=O)c(C(=O)O)cn3C2CC2)CC1CN.CS(=O)(=O)O` (racemic) showed an MIC greater than 128 µg/mL.

These compounds were tested on Escherichia coli (assay: Antimicrobial activity against Escherichia coli 10-2 after 18-24 hrs by two-fold serial dilution method).
Assay type: functional
How it was run: as §1
`COc1cccc(OC)c1CO/N=C1\CN(c2nc3c(cc2F)c(=O)c(C(=O)O)cn3C2CC2)CC1CN.CS(=O)(=O)O` (racemic) was tested, and the MIC was 8 µg/mL.

These compounds were tested on Enterococcus faecium (assay: Antimicrobial activity against Enterococcus faecium 10-5 after 18-24 hrs by two-fold serial dilution method).
Assay type: functional
How it was run: as §1
With `COc1cccc(OC)c1CO/N=C1\CN(c2nc3c(cc2F)c(=O)c(C(=O)O)cn3C2CC2)CC1CN.CS(=O)(=O)O` (racemic) the MIC was 8 µg/mL.

Each compound was assayed on Escherichia coli (assay: Antimicrobial activity against extended spectrum beta-lactamases-producing Escherichia coli 10-4 after 18-24 hrs by two-fold serial dilution method).
Assay type: functional
How it was run: as §1
`COc1cccc(OC)c1CO/N=C1\CN(c2nc3c(cc2F)c(=O)c(C(=O)O)cn3C2CC2)CC1CN.CS(=O)(=O)O` (racemic) was tested, and the MIC was 4 µg/mL.

Each compound was assayed on Streptococcus pneumoniae (assay: Antimicrobial activity against extended spectrum beta-lactamases-producing Streptococcus pneumoniae 10-1 after 18-24 hrs by two-fold serial dilution method).
Assay type: functional
How it was run: as §1
`COc1cccc(OC)c1CO/N=C1\CN(c2nc3c(cc2F)c(=O)c(C(=O)O)cn3C2CC2)CC1CN.CS(=O)(=O)O` (racemic) gave an MIC of 0.125 µg/mL.
